The values that follow come from ChEMBL document CHEMBL1759898, “Synthesis of 5-arylated N-arylthiazole-2-amines as potential skeletal muscle cell differentiation promoters” (Bioorg Med Chem Lett, 2011).

Common to all, as to type: functional, cell-based
Assay [1] deals with C2C12. The experiment in a line: Induction of cell differentiation in mouse C2C12 cells assessed as myotube formation at 5 uM. A digest of the protocol: (§1)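 C2C12 myoblasts grown 2 days in growth medium to about 70% confluence, then differentiation induced by serum reduction in differentiation medium containing compound at 5 µM final (from 20 mM DMSO stock). Controls received equal DMSO. Incubation at 37 °C for 7 days, medium changed at days 3 and 5. Myotube morphology was photographed under the microscope at 3, 5 and 7 days. Duplicates, four controls.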

Assay [2] has as its system C2C12. The assay is described as follows: Induction of cell differentiation in mouse C2C12 cells assessed as myotube formation at 5 uM after 5 days. A digest of the protocol: as §1
For assay [3], the system named is C2C12. The experiment in a line: Induction of cell differentiation in mouse C2C12 cells assessed as myotube formation at 5 uM after 3 days. In outline: as §1
For assay [4], the system named is C2C12. The experiment in a line: Induction of cell differentiation in mouse C2C12 cells assessed as myotube formation at 5 uM after 7 days. In outline: as §1

Active and inactive are the calls of the source. The rule behind the calls is not given here.

Take `c1ccc(CN(c2ccccc2)c2ncc(-c3ccccc3)s2)cc1`: in the assay on C2C12 [1], the result was Active.
Same read-out and setting: next, `O=[N+]([O-])c1ccc(-c2cnc(N(Cc3ccccc3)c3ccccc3)s2)cc1`: “inactive”.
Take `Cc1ccccc1-c1cnc(N(Cc2ccccc2)c2ccccc2)s1`: the outcome in the assay on C2C12 [1] was inactive.
As to `CCOC(=O)c1ccc(-c2cnc(N(Cc3ccccc3)c3ccccc3)s2)cc1`, the outcome in the assay on C2C12 [1] was Active.
On the same count and under the same terms, the entry for `Cc1ccc(-c2cnc(N(Cc3ccccc3)c3ccccc3)s2)cc1` is “inactive”.
On to `c1ccc(CN(c2ccccc2)c2ncc(-c3cccs3)s2)cc1`, for which the outcome with C2C12 [2], in the assay on C2C12 [1], in the assay with C2C12 [3] and in the assay with C2C12 [4] was Active.
For `Fc1ncccc1-c1cnc(N(Cc2ccccc2)c2ccccc2)s1`, the result with C2C12 [1] was Active.
As for `Fc1ccc(-c2cnc(N(Cc3ccccc3)c3ccccc3)s2)cc1`, in the assay with C2C12 [1], the result was Active.
Same read-out and setting: the entry for `O=[N+]([O-])c1cccc(-c2cnc(N(Cc3ccccc3)c3ccccc3)s2)c1` is “Active”.
